Experiments:
[1] = Antiproliferative activity against doxorubicin-resistant human LoVo/DX cells after 72 hrs; assay type: functional, cell-based
Summary of the method: (§1)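 IC50 values (mean ± SD) were measured against human colon adenocarcinoma LoVo cells, their doxorubicin-resistant LoVo/DX subline, MV4-11 cells, and normal murine embryonic fibroblasts (BALB/3T3).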

LoVo [2] = assay: Resistant index, ratio of IC50 for human LoVo/DX cells to IC50 for LoVo cells; assay type: functional
Summary of the method: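 Resistance index was calculated from IC50 values obtained in the doxorubicin-resistant LoVo/DX subline and the parental LoVo line. RI 0–2 is classed as sensitive, 2–10 as moderately sensitive, and above 10 as strongly resistant.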

MV4-11 [3] = assay: Selectivity index, ratio of IC50 for mouse BALB/3T3 cells to IC50 for human MV4-11 cells; assay type: functional
Summary of the method: (§2)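 Selectivity index is the IC50 in normal BALB/3T3 fibroblasts divided by the IC50 in the respective cancer line. SI above 1.0 is taken as a favourable value.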

LoVo [4] = assay: Antiproliferative activity against human LoVo cells after 72 hrs; assay type: functional, cell-based; summary of the method: as §1
LoVo [5] = assay: Selectivity index, ratio of IC50 for mouse BALB/3T3 cells to IC50 for human LoVo cells; assay type: functional; summary of the method: as §2
[6] = Selectivity index, ratio of IC50 for mouse BALB/3T3 cells to IC50 for human LoVo/DX cells; assay type: functional; summary of the method: as §2
BALB/3T3 = assay: Antiproliferative activity against mouse BALB/3T3 cells after 72 hrs; assay type: cell-based; details: BALB/3T3, 72 h; summary of the method: as §1
MV4-11 [7] = assay: Antiproliferative activity against human MV4-11 cells after 72 hrs; assay type: functional, cell-based; details: MV4-11, 72 h; summary of the method: as §1
[8] = Ratio of doxorubicin IC50 to compound IC50 for doxorubicin-resistant human LoVo/DX cells; assay type: functional
[9] = Ratio of cisplatin IC50 to compound IC50 for doxorubicin-resistant human LoVo/DX cells; assay type: functional

Compound | IC50 [1] | Ratio IC50 (LoVo [2]) | Ratio IC50 (MV4-11 [3]) | IC50 (LoVo [4]) | Ratio IC50 (LoVo [5]) | Ratio IC50 [6] | IC50 (BALB/3T3) | IC50 (MV4-11 [7]) | Ratio IC50 [8] | Ratio IC50 [9]
CC[C@@H](C(=O)[C@@H](C)[C@@H](O)[C@H](C)[C@@H]1O[C@@H]([C@@H](CC)C(=O)N[C@@H](CO)C(=O)OC)CC[C@@H]1C)[C@H]1O[C@]2(C=C[C@@H](O)[C@]3(CC[C@@](C)([C@H]4CC[C@](O)(CC)[C@H](C)O4)O3)O2)[C@H](C)C[C@@H]1C | 7.77 µM | 0.44 | 6.9 | 17.7 µM | 2.27 | 5.16 | 40.1 µM | 5.81 µM |  | 
CC[C@@H](C(=O)[C@@H](C)[C@@H](O)[C@H](C)[C@@H]1O[C@@H]([C@@H](CC)C(=O)N[C@@H](Cc2ccc(O)cc2)C(=O)OC)CC[C@@H]1C)[C@H]1O[C@]2(C=C[C@@H](O)[C@]3(CC[C@@](C)([C@H]4CC[C@](O)(CC)[C@H](C)O4)O3)O2)[C@H](C)C[C@@H]1C | 7.12 µM | 0.48 | 12.22 | 14.7 µM | 2.95 | 6.09 | 43.4 µM | 3.55 µM |  | 
CC[C@@H](C(=O)[C@@H](C)[C@@H](O)[C@H](C)[C@@H]1O[C@@H]([C@@H](CC)C(=O)N[C@@H](Cc2ccccc2)C(=O)OC)CC[C@@H]1C)[C@H]1O[C@]2(C=C[C@@H](O)[C@]3(CC[C@@](C)([C@H]4CC[C@](O)(CC)[C@H](C)O4)O3)O2)[C@H](C)C[C@@H]1C | 3.49 µM | 1 | 5.89 | 3.49 µM | 4.87 | 4.87 | 17 µM | 2.89 µM |  | 
CC[C@@H](C(=O)[C@@H](C)[C@@H](O)[C@H](C)[C@@H]1O[C@@H]([C@@H](CC)C(=O)O)CC[C@@H]1C)[C@H]1O[C@]2(C=C[C@@H](O)[C@]3(CC[C@@](C)([C@H]4CC[C@](O)(CC)[C@H](C)O4)O3)O2)[C@H](C)C[C@@H]1C [SALINOMYCIN] | 0.59 µM | 1.11 | 84.12 | 0.53 µM | 52.38 | 47.05 |  | 0.33 µM |  | 
CC[C@@H](C(=O)[C@@H](C)[C@@H](O)[C@H](C)[C@@H]1O[C@@H]([C@@H](CC)C(=O)NCC(=O)OC)CC[C@@H]1C)[C@H]1O[C@]2(C=C[C@@H](O)[C@]3(CC[C@@](C)([C@H]4CC[C@](O)(CC)[C@H](C)O4)O3)O2)[C@H](C)C[C@@H]1C | 3.93 µM | 0.74 | 11.64 | 5.29 µM | 8.03 | 10.81 | 42.5 µM | 3.65 µM |  | 
COc1cccc2c1C(=O)c1c(O)c3c(c(O)c1C2=O)C[C@@](O)(C(=O)CO)C[C@@H]3O[C@H]1C[C@H](N)[C@H](O)[C@H](C)O1 [DOXORUBICIN] | 7.26 µM | 80.67 | 6.2 | 0.09 µM | 3.44 | 0.04 | 0.31 µM | 0.05 µM |  | 
CC[C@@H](C(=O)[C@@H](C)[C@@H](O)[C@H](C)[C@@H]1O[C@@H]([C@@H](CC)C(=O)N[C@@H](Cc2cnc[nH]2)C(=O)OC)CC[C@@H]1C)[C@H]1O[C@]2(C=C[C@@H](O)[C@]3(CC[C@@](C)([C@H]4CC[C@](O)(CC)[C@H](C)O4)O3)O2)[C@H](C)C[C@@H]1C | 0.85 µM | 0.23 | 46.26 | 3.67 µM | 10.08 | 43.54 | 37 µM | 0.8 µM | 9 | 3

From ChEMBL document CHEMBL3603839, “Synthesis and antiproliferative activity of new bioconjugates of Salinomycin with amino acid esters” (Bioorg Med Chem Lett, 2015)
